The source made the active and inactive calls. The calls are words filed in the database; no cut-off is given here.
What was measured:
Type in all cases: functional
[1] = Antioxidant activity against LDL-oxidation assessed as conjugated diene formation lag time at 3.0 uM
In short: (§1)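 Human plasma LDL (120 µg protein/mL) oxidized with 5 µM CuSO4, with or without compound; conjugated diene formation read as absorbance at 234 nm every 10 min for 4 h. Lag time taken as elapsed time before onset of rapid conjugated hydroperoxide formation.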

[2] = Antioxidant activity against LDL-oxidation by TBARS assay
In short: (§2)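 Copper-mediated oxidation of human plasma LDL (120 µg/mL); oxidation quantified by TBARS formation. Mean of two independent experiments, each in duplicate.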

[3] = Antioxidant activity assessed as inhibition of LDL-oxidation at 20 uM by TBARS assay; in short: as §2
[4] = Antioxidant activity assessed as inhibition of apoB100 fragmentation at 10 uM by SDS-PAGE method
In short: (§3)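 Human LDL in PBS incubated 4 h at 37 °C with 5 µM CuSO4 with or without compound. About 2.0 µg LDL protein run on 7.5% SDS-PAGE, Coomassie-stained, densitometrically scanned; apoB-100 band area given as absorbance units per mm.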

THP-1 [5] = assay: Antioxidant activity against LDL-oxidation in human THP1 cells assessed as malondialdehyde level per mg of LDL protein at 1 uM
In short: (§4)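 PMA-differentiated THP-1 macrophages incubated 24 h at 37 °C in serum-free RPMI 1640 with LDL (100 µg/mL) and 2 µM Cu2+, with or without compound. TBARS measured directly in harvested medium, expressed as MDA nmol/mg LDL protein; mean ± SD, n = 3.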

[6] = Antioxidant activity assessed as inhibition of copper-mediated LDL-oxidation at 10 uM by relative electrophoretic mobility method
In short: (§5)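 LDL (120 µg/mL in PBS) incubated 12 h at 37 °C with 5 µM CuSO4 with or without compound. About 2.0 µg LDL protein run on 0.7% agarose gel, Coomassie-stained, densitometrically scanned; migration distance measured, protection expressed relative to native and fully oxidized LDL.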

THP-1 [7] = assay: Antioxidant activity against LDL-oxidation in human THP1 cells assessed as malondialdehyde level per mg of LDL protein at 5 uM; in short: as §4
[8] = Antioxidant activity assessed as inhibition of apoB100 fragmentation at 20 uM by SDS-PAGE method; in short: as §3
[9] = Antioxidant activity assessed as inhibition of copper-mediated LDL-oxidation at 20 uM by relative electrophoretic mobility method; in short: as §5
[10] = Antioxidant activity against LDL-oxidation assessed as conjugated diene formation lag time at 1.0 uM; in short: as §1

SMILES	IC50 [2] [µM]	inhibition [3] [%]	also measured
COc1cc(C[C@H](C)[C@H](C)Cc2ccc(O)c(O)c2)ccc1O	3.6	91	–
COc1cc(C(OC)C(C)C(C)Cc2ccc3c(c2)OCO3)ccc1O (centres undefined)	7.9	28.9	–
C[C@H](Cc1ccc2c(c1)OCO2)[C@H](C)Cc1ccc2c(c1)OCO2	–	0	Activity [2]: inactive
COc1cc([C@@H](O)[C@H](C)[C@H](C)Cc2ccc3c(c2)OCO3)ccc1O	6.3	45.7	–
COc1cc(C[C@@H](C)[C@@H](C)Cc2ccc(O)c(OC)c2)ccc1O [MESODIHYDROGUAIARETIC ACID]	2.6	93	inhibition [4]: 54%; Activity (THP-1 [5]): 306.3 nmol; inhibition [6]: 72%; Activity (THP-1 [7]): 35.2 nmol; inhibition [8]: 93%; inhibition [9]: 82%; Activity [10]: 140 min

Further lines, with some results ahead:

IC50 [2] [µM]	SMILES	inhibition [3] [%]	also measured
3.1	CC(C)(Sc1cc(C(C)(C)C)c(O)c(C(C)(C)C)c1)Sc1cc(C(C)(C)C)c(O)c(C(C)(C)C)c1 [PROBUCOL]	92	Activity [1]: 67 min
7.5	COc1cc(C[C@H](C)[C@H](C)Cc2ccc3c(c2)OCO3)ccc1O [AUSTROBAILIGNAN 6]	64.5	–
7.3	COc1cc([C@H]2c3cc4c(cc3C[C@@H](C)[C@@H]2C)OCO4)ccc1O	40.9	–

— ChEMBL document CHEMBL1140775, “Low-density lipoprotein (LDL)-antioxidant lignans from Myristica fragrans seeds” (Bioorg Med Chem Lett, 2008)
